IC50 and Kd data for one compound are collected here from ChEMBL document CHEMBL2380224, “Fragment-based ligand design of novel potent inhibitors of tankyrases” (J Med Chem, 2013).

For experiment [1], the target named is Protein mono-ADP-ribosyltransferase PARP6 (Homo sapiens, UniProt Q2NL67). The experiment in a line: Inhibition of PARP6 (unknown origin).
The target in experiment [2] is T1, Protein mono-ADP-ribosyltransferase PARP3 (Homo sapiens, UniProt Q9Y6F1).
T1 sequence (Q9Y6F1 whole entry): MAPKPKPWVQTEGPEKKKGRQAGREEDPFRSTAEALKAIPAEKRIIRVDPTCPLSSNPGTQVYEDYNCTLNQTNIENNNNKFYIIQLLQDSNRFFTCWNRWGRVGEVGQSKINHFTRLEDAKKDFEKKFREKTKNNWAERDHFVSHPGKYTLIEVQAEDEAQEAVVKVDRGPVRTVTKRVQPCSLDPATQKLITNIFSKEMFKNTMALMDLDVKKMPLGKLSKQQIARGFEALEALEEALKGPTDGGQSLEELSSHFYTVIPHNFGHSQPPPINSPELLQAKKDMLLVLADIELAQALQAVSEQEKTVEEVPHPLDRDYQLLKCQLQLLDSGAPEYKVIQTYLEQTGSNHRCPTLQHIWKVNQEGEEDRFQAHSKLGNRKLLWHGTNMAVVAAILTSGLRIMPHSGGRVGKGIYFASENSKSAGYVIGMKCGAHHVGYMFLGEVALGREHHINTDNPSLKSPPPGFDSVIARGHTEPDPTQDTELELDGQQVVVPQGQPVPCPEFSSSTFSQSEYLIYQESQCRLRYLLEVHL
The experiment in a line: Inhibition of PARP3 (unknown origin).

Experiment [3] has as its target Poly [ADP-ribose] polymerase 1 (Homo sapiens, UniProt P09874). The experiment in a line: Inhibition of PARP1 (unknown origin).
For experiment [4], the target named is T2, Poly [ADP-ribose] polymerase tankyrase-2 (Homo sapiens, UniProt Q9H2K2).
T2 sequence (Q9H2K2 whole entry): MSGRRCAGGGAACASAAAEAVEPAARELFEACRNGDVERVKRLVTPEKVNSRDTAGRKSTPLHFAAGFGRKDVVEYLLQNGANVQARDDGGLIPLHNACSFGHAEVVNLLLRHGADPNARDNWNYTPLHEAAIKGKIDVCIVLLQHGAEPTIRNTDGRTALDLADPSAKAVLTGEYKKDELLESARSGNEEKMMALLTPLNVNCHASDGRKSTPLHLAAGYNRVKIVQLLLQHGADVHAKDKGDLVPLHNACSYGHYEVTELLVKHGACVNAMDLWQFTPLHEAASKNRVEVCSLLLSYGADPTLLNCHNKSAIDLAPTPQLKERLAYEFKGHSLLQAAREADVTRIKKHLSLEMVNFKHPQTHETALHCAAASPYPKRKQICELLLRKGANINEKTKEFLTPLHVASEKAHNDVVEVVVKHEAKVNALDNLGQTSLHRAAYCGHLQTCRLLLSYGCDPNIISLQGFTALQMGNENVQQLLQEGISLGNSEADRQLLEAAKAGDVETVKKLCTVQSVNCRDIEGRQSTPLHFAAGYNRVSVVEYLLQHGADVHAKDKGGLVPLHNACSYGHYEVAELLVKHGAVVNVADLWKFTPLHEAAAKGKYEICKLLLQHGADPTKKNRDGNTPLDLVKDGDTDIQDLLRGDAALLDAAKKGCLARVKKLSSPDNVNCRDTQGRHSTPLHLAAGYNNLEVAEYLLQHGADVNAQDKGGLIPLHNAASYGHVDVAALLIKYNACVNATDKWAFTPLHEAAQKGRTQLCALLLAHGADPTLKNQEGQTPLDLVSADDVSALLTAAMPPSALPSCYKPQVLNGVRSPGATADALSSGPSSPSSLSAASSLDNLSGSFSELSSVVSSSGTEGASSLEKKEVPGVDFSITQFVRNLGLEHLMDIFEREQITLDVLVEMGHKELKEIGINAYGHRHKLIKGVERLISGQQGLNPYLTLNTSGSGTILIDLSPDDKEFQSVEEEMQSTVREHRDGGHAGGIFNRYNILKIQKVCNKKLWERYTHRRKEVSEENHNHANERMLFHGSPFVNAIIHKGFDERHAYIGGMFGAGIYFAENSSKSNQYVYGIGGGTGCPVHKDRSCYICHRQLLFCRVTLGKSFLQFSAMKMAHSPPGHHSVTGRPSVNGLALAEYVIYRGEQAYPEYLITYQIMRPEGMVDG
Nature of the experiment: Binding affinity to 6His-tagged TNKS2 PARP domain (947 to 1162) (unknown origin) expressed in Escherichia coli BL21(DE3) by surface plasmon resonance analysis. A digest of the protocol:
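SPR on a Biacore instrument. Running buffer: 20 mM PBS pH 7.4, 0.05% Tween20, 2% DMSO. His-tagged TNKS2 (20 μg/mL in 20 mM PBS pH 7.4) was capture-coupled at 10 μL/min onto a Ni²⁺/NHS doubly preactivated NTA chip, to a target of 5000 RU.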

Where only a bound is given, the exact number is not on record here.

Sequence of Poly [ADP-ribose] polymerase 1 (P09874 whole entry): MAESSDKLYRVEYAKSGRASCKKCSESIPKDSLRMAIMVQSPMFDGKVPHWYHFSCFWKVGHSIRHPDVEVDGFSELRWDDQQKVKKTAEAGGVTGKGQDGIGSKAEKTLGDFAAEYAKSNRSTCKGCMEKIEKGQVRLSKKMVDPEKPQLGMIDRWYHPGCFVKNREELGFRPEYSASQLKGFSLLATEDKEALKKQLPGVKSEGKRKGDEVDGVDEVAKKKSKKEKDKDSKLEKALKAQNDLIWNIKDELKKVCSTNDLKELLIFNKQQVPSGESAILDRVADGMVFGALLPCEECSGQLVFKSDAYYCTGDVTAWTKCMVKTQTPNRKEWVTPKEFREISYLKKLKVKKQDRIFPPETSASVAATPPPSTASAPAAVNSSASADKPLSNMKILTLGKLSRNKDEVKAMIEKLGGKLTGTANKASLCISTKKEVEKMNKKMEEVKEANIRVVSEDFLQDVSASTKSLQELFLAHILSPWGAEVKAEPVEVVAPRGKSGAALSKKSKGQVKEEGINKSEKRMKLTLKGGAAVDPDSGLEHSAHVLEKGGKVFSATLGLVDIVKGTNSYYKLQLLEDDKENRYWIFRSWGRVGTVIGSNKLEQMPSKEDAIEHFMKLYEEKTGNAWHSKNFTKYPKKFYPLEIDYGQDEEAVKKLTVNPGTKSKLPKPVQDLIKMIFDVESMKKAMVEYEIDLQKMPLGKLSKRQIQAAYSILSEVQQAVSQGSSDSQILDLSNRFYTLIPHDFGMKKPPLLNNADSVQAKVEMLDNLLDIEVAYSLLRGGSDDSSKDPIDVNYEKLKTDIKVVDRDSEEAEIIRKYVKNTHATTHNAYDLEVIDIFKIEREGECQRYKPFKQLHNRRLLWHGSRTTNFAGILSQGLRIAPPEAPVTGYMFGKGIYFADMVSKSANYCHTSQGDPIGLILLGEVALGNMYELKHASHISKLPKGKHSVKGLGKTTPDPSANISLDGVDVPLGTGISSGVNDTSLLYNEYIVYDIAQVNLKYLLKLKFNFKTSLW
Sequence of Protein mono-ADP-ribosyltransferase PARP6 (Q2NL67 whole entry): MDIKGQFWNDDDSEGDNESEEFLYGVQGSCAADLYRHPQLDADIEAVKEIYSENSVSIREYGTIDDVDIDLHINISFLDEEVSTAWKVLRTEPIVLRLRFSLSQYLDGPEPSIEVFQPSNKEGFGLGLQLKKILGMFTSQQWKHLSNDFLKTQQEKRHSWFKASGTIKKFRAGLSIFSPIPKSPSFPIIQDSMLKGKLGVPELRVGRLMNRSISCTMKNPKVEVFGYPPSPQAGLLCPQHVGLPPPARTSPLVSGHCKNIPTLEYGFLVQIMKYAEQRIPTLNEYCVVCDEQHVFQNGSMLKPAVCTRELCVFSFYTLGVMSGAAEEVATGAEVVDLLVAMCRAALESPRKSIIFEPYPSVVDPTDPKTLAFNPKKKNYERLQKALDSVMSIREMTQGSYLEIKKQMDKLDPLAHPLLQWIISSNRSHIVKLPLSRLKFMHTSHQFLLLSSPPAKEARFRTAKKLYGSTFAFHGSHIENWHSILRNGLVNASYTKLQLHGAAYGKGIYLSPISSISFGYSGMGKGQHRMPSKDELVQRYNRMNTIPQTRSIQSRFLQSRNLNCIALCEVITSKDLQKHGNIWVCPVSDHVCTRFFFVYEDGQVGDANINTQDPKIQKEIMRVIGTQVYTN

A word on the IC50: it is the concentration that inhibits the measured activity by half. Low readings indicate inhibition by little substance, high ones a need for much substance. Broadly, the Kd is the free concentration of one partner at which half of the binding sites on the other are occupied at equilibrium, for simple one-to-one binding. Read a high Kd as lower affinity. `Cc1cc(=O)[nH]c2cc(-c3ccccc3F)ccc12`: the IC50 in experiment [1], in experiment [2] and in experiment [3] was greater than 10 µM each time. Besides, binding in experiment [4] was put at a Kd of 0.28 µM.
